The record followed here is ChEMBL document CHEMBL1145563, “Monoglycerides from the brown alga Sargassum sagamianum: Isolation, synthesis, and biological activity” (Bioorg Med Chem Lett, 2008).

Molecules are shown by their SMILES.

For test [1], the target named is T1, Prostaglandin G/H synthase 2 (Homo sapiens) (UniProt P35354).
T1 sequence (whole entry): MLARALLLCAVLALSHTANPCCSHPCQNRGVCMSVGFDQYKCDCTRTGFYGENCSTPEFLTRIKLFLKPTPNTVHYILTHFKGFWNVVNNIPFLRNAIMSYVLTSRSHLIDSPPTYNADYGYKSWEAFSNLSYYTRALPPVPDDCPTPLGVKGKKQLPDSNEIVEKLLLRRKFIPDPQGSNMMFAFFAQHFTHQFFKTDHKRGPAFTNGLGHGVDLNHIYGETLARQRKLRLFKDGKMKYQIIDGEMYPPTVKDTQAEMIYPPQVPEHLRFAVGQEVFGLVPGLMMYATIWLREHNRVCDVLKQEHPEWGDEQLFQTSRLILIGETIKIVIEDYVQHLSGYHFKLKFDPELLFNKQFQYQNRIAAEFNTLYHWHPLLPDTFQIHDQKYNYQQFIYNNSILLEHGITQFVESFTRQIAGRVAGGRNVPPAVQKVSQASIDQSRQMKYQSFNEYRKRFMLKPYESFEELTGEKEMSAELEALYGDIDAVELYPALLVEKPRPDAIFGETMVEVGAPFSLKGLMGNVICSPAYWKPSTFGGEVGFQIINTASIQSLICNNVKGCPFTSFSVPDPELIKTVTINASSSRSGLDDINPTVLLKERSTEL
As to the kind of experiment: Inhibition of COX2 at 50 uM. In outline:
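COX-2 activity followed as PGE2 in the medium, measured in triplicate by enzyme immunoassay: samples, enzymatic tracer and specific antiserum incubated overnight at 4 °C, plates washed, Ellman's reagent added, absorbance at 414 nm read after 1–3 h. PGE2 read from a 50–0.39 pg/mL standard curve. Percent inhibition given as mean of three experiments.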

Test [2] deals with T2, Phospholipase A2, membrane associated (Homo sapiens) (UniProt P14555).
T2 sequence (whole entry): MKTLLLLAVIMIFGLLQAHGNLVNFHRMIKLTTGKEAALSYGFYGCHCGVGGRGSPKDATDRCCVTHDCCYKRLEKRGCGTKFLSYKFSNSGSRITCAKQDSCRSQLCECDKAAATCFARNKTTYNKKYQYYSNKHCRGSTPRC
Kind of test: Inhibition of sPLA2-2A at 10 uM by coupled enzyme assay. In outline: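 Phospholipase A2 activity measured by a coupled enzyme assay with DL-PC as substrate and lipoxygenase as the coupling enzyme. Percent inhibition given as mean of three experiments.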

On to `CCCCC/C=C/C/C=C\CCCCCCCC(=O)OCC(O)CO` (stereo unspecified), for which the inhibition in test [1] was 20.5%; in test [2] it was 38.1%.

Take `CCCCCCCCCCCCCCCCCC(=O)OCC(O)CO` (stereo unspecified): the inhibition in test [1] amounted to 16.5%; in test [2], 32.8%.

Take `CC/C=C\C/C=C\C/C=C\CCCCCCCC(=O)OCC(O)CO` (stereo unspecified): the inhibition in test [2] worked out at 32%.

On to `CC/C=C/C/C=C/C/C=C/C/C=C\C/C=C/C/C=C/CCC(=O)OCC(O)CO` (stereo unspecified), for which the figures for the inhibition in test [1] and in test [2] were 74.2% and 41.7%, respectively.

For `CCCCC/C=C/C/C=C\C/C=C/C/C=C/CCCC(=O)OCC(O)CO` (stereo unspecified), in test [2], the inhibition was found to be 33.6%.

As to `CCCCC/C=C/C/C=C/C/C=C\C/C=C/CCCCCC(=O)OCC(O)CO` (stereo unspecified), the inhibition in test [1] amounted to 86.8%; in test [2], 37.9%.

With `CC/C=C/C/C=C/C/C=C/C/C=C\C/C=C/CCCCCC(=O)OCC(O)CO` (stereo unspecified), the inhibition was determined as 92.9% in test [1] and 37.4% in test [2].

For the molecule `CC/C=C/C/C=C/C/C=C\C/C=C/CCCCC(=O)OC[C@@H](O)CO`, the results for the inhibition in test [1] and in test [2] were 35.6% and 26.1%, respectively.

Take `CC/C=C/C/C=C/C/C=C\C/C=C/C/C=C/CCCC(=O)OCC(O)CO` (stereo unspecified): the figures for the inhibition in test [1] and in test [2] were 71.9% and 37.4%, respectively.

As for `CCCCC/C=C/C/C=C\C/C=C/CCCCCCC(=O)OCC(O)CO` (stereo unspecified), the inhibition in test [2] was found to be 53.9%.

`CCCCCCCC/C=C\CCCCCCCC(=O)OCC(O)CO` (stereo unspecified): the inhibition in test [1] came out at 24.7%; in test [2], 60.6%.

`CCCCC/C=C\C/C=C\C/C=C\CCCCC(=O)OCC(O)CO` (stereo unspecified): the inhibition was -6.5% in test [1] and 38.8% in test [2].

For orientation: inhibition means the change of the read-out against control, counted positive when it falls.
